Assay results taken from publication PMC4010123 (Neuron, 2014).
“Also recorded” adds a separate entry of the source.

Legend:
[1] = system: NR2B; conditions: infusion into dorsal hippocampus; ref Zhang et al., 2008; cited from earlier work
[2] = system: NMDAR / NR2B component of NMDAR-EPSC; test: Whole-cell voltage-clamp NMDAR-EPSC, CA1 pyramidal neurons in hippocampal slices; type: cell-based, mouse
In short: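 Acute mouse hippocampal slices were pretreated with vehicle or Cdk5 inhibitor. Whole-cell voltage-clamp recordings of synaptically evoked NMDAR-EPSCs were made from CA1 pyramidal neurons, first without and then with the NR2B blocker ifenprodil. The ifenprodil-sensitive part was taken as the NR2B component; decay kinetics were also measured.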

[3] = system: NR2B; test: NR2B cell surface expression in siP-infused hippocampal area CA1; type: in vivo; conditions: rat CA1, NR2B siP vs scramble control; 4 pooled tissue punches
In short: (§1)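 Sprague-Dawley rats received continuous bilateral dorsal hippocampal infusion of test or scrambled peptide by osmotic pump. Epifluorescent CA1 tissue punches were immunoblotted, with protease and phosphatase inhibitors present. P-S1116 was expressed as the P-S1116/total NR2B ratio. Cell surface NR2B was measured from 4 pooled punches per condition.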

[4] = system: NR2B-Cdk5 interaction; test: Pull-down of Cdk5 by recombinant GST-tagged NR2B in vitro; type: binding; conditions: n = 3
[5] = system: Cdk5-NR2B protein-protein interaction; test: Co-immunoprecipitation of Cdk5 and NR2B from hippocampal slices; type: cell-based, mouse; conditions: 4 pooled slices per sample
In short: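 Acute mouse hippocampal slices were treated in Mg2+-free Krebs buffer with test peptide, scrambled peptide or Cdk5 inhibitor. Four slices were pooled per sample for NR2B–Cdk5 co-immunoprecipitation and immunoblotting, with Cdk5 input shown.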

[6] = system: NMDAR/AMPAR EPSC; test: NMDA/AMPA EPSC ratio in cortical slices; type: cell-based; conditions: cortical slices (pyramidal neurons), NR2B siP vs scrambled control; n = 12–16
[7] = system: Ser1116 of NR2B; test: P-S1116 NR2B in CA1 after siP infusion and fear conditioning; type: in vivo; conditions: NR2B siP infusion (Figure S5A)
In short: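 Test peptide or control peptide was infused into dorsal hippocampus before fear conditioning. Animals were killed 1 h after training, and CA1 lysates were prepared with protease and phosphatase inhibitors. P-S1116 and total NR2B were measured by quantitative immunoblot and reported as the P-S1116/total NR2B ratio. Data are mean ± SEM.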

[8] = system: Sprague-Dawley rats; test: Fear conditioning in rats, chronic infusion into dorsal hippocampus; type: in vivo, rat; conditions: for conditioned fear response at 96 h: extinction trial, both groups (siP and scrambled) (Figure S4E)
In short: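 Two-month-old Sprague-Dawley rats received continuous bilateral dorsal hippocampal infusion by mini-osmotic pump, starting 24 h before training. Training: 2 min exploration, then a 30 s tone (90 dB, 10 kHz) co-terminating with a foot shock (2 s, 0.7 mA); 2 min more in the box. Context tests: 5 min at 24, 48, 72 and 96 h. Tone recall at 27 h in a novel vanilla context (3 min, then 3 min tone). Freezing was time-sampled every 5 s, blind. After extinction and pump expiry, rats were retrained (0.7 mA) and context-tested 24 h later.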

[9] = system: hippocampal CA3-CA1 pathway (fEPSP); test: Extracellular field recordings, CA3-CA1 fEPSP slope in hippocampal slices; type: cell-based, mouse; conditions: for fEPSP slope, effect of NR2B siP in presence of Ro 25–6981: Ro 25–6981 3 μM, added 10 min before Pen siP (2 μM, 30 min)
In short: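 Hippocampal slices were used; wild-type slices came from 3-month-old C57BL/6 mice. CA1 fEPSPs were evoked by bipolar Schaffer collateral stimulation (0.1 ms pulses at 0.033 Hz) at the intensity giving 50% of maximal slope. After a stable baseline, Pen-tagged test or control peptide was perfused for 30 min. Where used, Ro 25–6981 (3 μM) perfusion began 10 min before peptide. Read-out: percent change from baseline fEPSP slope.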

[10] = system: Ser1116 of NR2B phosphorylated by Cdk5; test: P-S1116 NR2B in acute striatal slices; type: cell-based; conditions: acute mouse striatal slices, NR2B siP (Figure S3C and D)
In short: (§2)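 Acute mouse striatal slices were treated in Mg2+-free Krebs buffer with polyarginine (R7)-tagged test peptide (0–100 μM, 0–180 min). Lysates were prepared with protease and phosphatase inhibitors and immunoblotted. For NR2B, P-S1116 was expressed as the P-S1116/total NR2B ratio; for DARPP-32, phospho-Thr75 was probed with total DARPP-32.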

[11] = system: Cdk5 (substrate recombinant NR2B, Ser1116); test: In vitro phosphorylation of Ser1116 NR2B by Cdk5; type: biochemical; conditions: immunoblot
[12] = system: NR2B component of NMDAR EPSC; test: Ifenprodil-sensitive NR2B component of NMDAR EPSC in slices; type: cell-based; conditions: slices incubated with NR2B siP vs scramble control; n = 6–7
[13] = system: NR2B or Cdk5; test: NR2B and Cdk5 expression levels in hippocampal slices; type: cell-based, mouse; conditions: NR2B siP
In short: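 Mouse hippocampal slices treated in Mg2+-free Krebs buffer with the test peptide (0–100 μM, 0–180 min) or a scrambled control peptide. NR2B–Cdk5 association was assessed by co-immunoprecipitation using 4 pooled slices per sample. NR2B and Cdk5 levels were immunoblotted, with loading shown.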

[14] = system: mice; test: Fear conditioning in mice, acute infusion into dorsal hippocampus; type: in vivo, mouse
[15] = system: GFP-NR2B; test: Cell surface GFP-NR2B in dendrites of cultured hippocampal neurons; type: cell-based, rat; conditions: NR2B siP 2 μM, 30 min, vs control peptide (S1116A); n = 49–64 cells
[16] = system: Cdk5 (substrate inhibitor-1); test: In vitro phosphorylation of inhibitor-1 by Cdk5; type: biochemical; conditions: Figure S3A
[17] = system: NR2B; test: Cell surface biotinylation of NR2B in hippocampal slices; type: cell-based, mouse; conditions: n = 4
[18] = system: Thr75 DARPP-32 (Cdk5 substrate); test: phospho-Thr75 DARPP-32 in acute brain slices; type: cell-based, mouse; conditions: acute striatal slices, NR2B siP (Figure S3C and D)
In short: as §2

[19] = system: Ser1116 of NR2B; test: P-S1116 in siP-infused hippocampal area CA1; type: in vivo; conditions: rat CA1, NR2B siP vs scramble control; n = 4
In short: as §1

[20] = system: rats; test: Nociception, pain threshold and motor reflexes; type: in vivo, rat; conditions: chronic infusion (Figure S4B and C)
In short: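 Rats received continuous bilateral infusion of the test peptide or a scrambled control into dorsal hippocampus by mini-osmotic pump, starting 24 h before fear conditioning. Nociception was scored as the foot-shock threshold that elicits flinching, jumping and vocalizing in the conditioning box; a tail flick test was also used. Scoring was blind. Data are mean ± SEM.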

[21] = system: Ser1116 of NR2B phosphorylated by Cdk5; test: P-S1116 NR2B in acute hippocampal slices; type: cell-based, mouse
[22] = system: total NR2B; test: Total NR2B levels in hippocampal slices; type: cell-based, mouse; conditions: acute hippocampal slices, NMDA 50 or 100 μM, 15 min
In short: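 Acute mouse hippocampal slices were exposed to NMDA (50 or 100 μM, 15 min) in Mg2+-free Krebs buffer. Lysates were prepared with protease and phosphatase inhibitors and immunoblotted for total NR2B.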

[23] = slices from Cdk5 cKO mice, NR2B siP 2 μM, 30 min, n = 3

## CC(C(O)c1ccc(O)cc1)N1CCC(Cc2ccccc2)CC1 (stereo not shown) [ifenprodil]
[1]
  contextual fear learning: impair contextual fear learning
  locomotor or anxiety-related behavior: but not locomotor or anxiety-related behavior
[2]; controls (vehicle), n = 6–7
  reduction of NMDAR-EPSC by ifenprodil in control slices: 20%
[2]; slices treated with CP681301, n = 6–7
  reduction of NMDAR-EPSC by ifenprodil in CP681301-treated slices: 33%

## RRPPRSPDHKRYFRDKE [NR2B siP]
[3]
  NR2B cell surface expression: increases NR2B cell surface expression
[4]
  block of pull-down of Cdk5 by GST-tagged NR2B: most potently blocked the pull-down of Cdk5; also recorded: dose-dependently disrupts NR2B-Cdk5 binding in vitro
[5]
  Cdk5-NR2B co-immunoprecipitation / interaction: disrupts NR2B-Cdk5 interaction; also recorded: effectively blocked subsequent co-immunoprecipitation of Cdk5 and NR2B
[6]
  NMDA/AMPA EPSC ratio, increase: 1.8 fold
[7]
  P-S1116 NR2B in CA1 one hour post-training: decreased P-S1116 NR2B in CA1 one hour post-training
[8]; rats, 48 and 72 h after initial training (Figure S4D and E)
  contextual memory enhancement during extinction trials: contextual memory enhancement persisted
[8]; rats, chronic infusion, 27 h after conditioning
  tone-induced freezing: no effect
[8]; rats
  conditioned fear response at 96 h: extinguished by 96 h for both groups
[8]; rats, re-trained after extinction and expiration of pump (Figure S4F)
  contextual fear memory 24 h after re-training: increased
[8]; two-month-old rats, chronic infusion, n = 20
  contextual fear memory: improved contextual fear memory
[9]; n = 3
  fEPSP slope, effect of NR2B siP in presence of Ro 25–6981: did not show a significant effect
[9]; hippocampal slices, after washout of NR2B siP (Pen siP), vs control peptide
  fEPSP slope, steady state after washout, relative to control treated slices: 1.6 fold
[9]; [23]
  fEPSP slope in Cdk5 cKO, effect: almost absent in Cdk5 cKO mice
  fEPSP slope in Cdk5 cKO, increase: 1.2 fold
[10]
  P-S1116 in striatal slices: time-dependently reduced P-S1116
[11]
  in vitro phosphorylation of Ser1116 NR2B by Cdk5: dose-dependently inhibits
[12]
  ifenprodil-sensitive NR2B component of NMDAR EPSC, increase: 1.5 fold
[13]
  levels of NR2B or Cdk5 expression: did not alter levels of NR2B or Cdk5 expression
[14]; 3 month-old mice, acute infusion
  freezing levels in context test, acute compared with chronic infusion: comparable to the levels observed with chronic infusion
[14]; 3 month-old mice, acute infusion 90 min prior to conditioning, n = 6–10
  freezing in the tone test: not freezing to tone; also recorded: did not reveal any significant changes
[14]; 14 month-old mice, acute infusion 90 min prior to training, vs control peptide or non-infused cannulated controls (Figure S5B)
  contextual fear memory, increase, aged mice: 1.7 fold
[15]
  cell surface GFP-NR2B levels, increase, siP: 1.5 fold
[16]
  in vitro phosphorylation of inhibitor-1: did not inhibit
[17]; NR2B siP 1 h, 100 μM
  NR2B cell surface levels, increase, siP: 3.3 fold
[17]; NR2B siP or Scramble 1 h, 100 μM, or CP681301 1 h, 50 μM
  NR2B cell surface levels: increased
[18]
  phosphorylation state of Thr75 DARPP-32: no effect
[19]
  P-S1116 in infused region: reduces P-S1116
[20]
  nociception, pain threshold, or motor reflexes: neither NR2B siP, nor scrambled control affected nociception, pain threshold, or motor reflexes

## RRRSYFHKEDRPPRDK [scrambled, reference compound]
[5]
  Cdk5-NR2B co-immunoprecipitation / interaction: did not affect Cdk5-NR2B interactions
[8]; rats
  conditioned fear response at 96 h: extinguished by 96 h for both groups
[11]
  in vitro phosphorylation of Ser1116 NR2B by Cdk5: did not attenuate Ser1116 phosphorylation in vitro
[11]; listed as scramble
  in vitro phosphorylation of Ser1116 NR2B by Cdk5: no effect
[20]
  nociception, pain threshold, or motor reflexes: neither NR2B siP, nor scrambled control affected nociception, pain threshold, or motor reflexes

## C[C@@H](CN1CCC(Cc2ccccc2)CC1)[C@@H](O)c1ccc(O)cc1 [Ro25–6981]
[1]
  contextual fear learning: impair contextual fear learning
  locomotor or anxiety-related behavior: but not locomotor or anxiety-related behavior
[9]; n = 3
  fEPSP slope, effect of NR2B siP in presence of Ro 25–6981: blocked

## C=C1[C@@H](O)[C@@H]2O[C@]3(CC[C@H](/C=C/[C@@H](C)[C@@H]4CC(C)=C[C@@]5(O[C@H](C[C@@](C)(O)C(=O)O)CC[C@H]5O)O4)O3)CC[C@H]2O[C@@H]1[C@@H](O)C[C@H](C)[C@H]1O[C@@]2(CCCCO2)CC[C@H]1C [okadaic acid]
[21]; hippocampal slices, PP2A/PP1 inhibitor okadaic acid + NMDA (Figure S2C)
  ability of NMDA to reduce P-S1116 in presence of okadaic acid: attenuated

## CN[C@H](CC(=O)O)C(=O)O [NMDA, N-methyl-D-aspartate]
[22]
  total NR2B levels: reduced total NR2B levels
[21]; acute hippocampal slices, NMDA 50 or 100 μM, 15 min, n = 4
  P-S1116 normalized to total NR2B: dose-dependently attenuated P-S1116
